Data reported in ChEMBL document CHEMBL1125107, “Cephalosporin 3'-quinolone esters with a dual mode of action” (J Med Chem, 1990).
Converted amounts (≈) assume the structure as drawn.

Experiments:
[1] = tested on: Citrobacter freundii; assay: In vitro antibacterial activity was determined against Citrobacter freundii BS-16; type: functional
Outline: (§1)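 MIC by serial 2-fold dilution in Mueller-Hinton broth; results given as minimum inhibitory concentrations (nmol/mL).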

[2] = tested on: Enterobacter cloacae; assay: In vitro antibacterial activity was determined against Enterobacter cloacae P99 (Class Ia beta-lactamase overproducer); type: functional; outline: as §1
[3] = tested on: Escherichia coli; assay: In vitro antibacterial activity was determined against Escherichia coli TEM-1 (TEM-1 (class IIIa) beta-lactamase producer); type: functional; outline: as §1
[4] = tested on: Proteus mirabilis; assay: In vitro antibacterial activity was determined against Proteus mirabilis 90; type: functional; outline: as §1
[5] = tested on: Proteus vulgaris; assay: In vitro antibacterial activity was determined against Proteus vulgaris 1028BC (Class Ic beta-lactamase overproducer; type: functional; outline: as §1
[6] = tested on: Serratia marcescens; assay: In vitro antibacterial activity was determined against Serratia marcescens 1071; type: functional
Outline: (§2)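 Broth MIC determination: serial 2-fold dilutions in Mueller-Hinton broth by standard methodology; the lowest concentration inhibiting growth is reported as the MIC, in nmol/mL.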

[7] = tested on: Staphylococcus aureus; assay: In vitro antibacterial activity was determined against Staphylococcus aureus 1059B (inducible, high level beta-lactamase producer); type: functional
Outline: (§3)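 Serial 2-fold broth dilution in Mueller-Hinton broth, run by standard methodology; read-out is the minimum inhibitory concentration (MIC).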

[8] = tested on: Staphylococcus aureus; assay: In vitro antibacterial activity was determined against Staphylococcus aureus ATCC 29213 (inducible, low level beta-lactamase producer); type: functional; outline: as §3
[9] = tested on: Streptococcus pneumoniae; assay: (§4) In vitro antibacterial activity was determined against Streptococcus pneumoniae 6301; type: functional; outline: as §2
[10] = tested on: Streptococcus pyogenes; assay: In vitro antibacterial activity was determined against Streptococcus pyogenes 4; type: functional; outline: as §2
[11] = tested on: Pseudomonas aeruginosa; assay: In vitro antibacterial activity was determined against Pseudomonas aeruginosa 18S/H (Class Id beta-lactamase overproducer); type: functional; outline: as §2
[12] = tested on: Enterococcus faecalis; assay: In vitro antibacterial activity was determined against Enterococcus faecalis ATCC 29212; type: functional; outline: as §1
[13] = tested on: Staphylococcus aureus; assay: In vitro antibacterial activity was determined against Staphylococcus aureus 95 (Methicillin-resistant, high-level beta-lactamase producer); type: functional; outline: as §3
[14] = Half life period in rat after (i.v.) administration of a dose of 20 mg/kg; type: ADME, organism-based; set-up: dose 20 mg/kg, route intravenous; conditions: in vivo, iv
Outline: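 Rats given 20 mg/kg iv; plasma half-life determined.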

[15] = Evaluated for its stability in human plasma pH 6.5 at 37 degrees Celsius as determined by HPLC analysis; type: ADME
[16] = tested on: Escherichia coli; assay: In vitro antibacterial activity was determined against Escherichia coli UB 1005; type: functional; outline: as §1
[17] = Toxicity was determined; type: organism-based; conditions: mouse, in vivo
Outline: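 Acute toxicity in mice after intravenous dosing, expressed as LD50 (mg/kg iv).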

[18] = tested on: Proteus vulgaris; assay: In vitro antibacterial activity was determined against Proteus vulgaris 1028 BC (Class Ic beta-lactamase overproducer); type: functional; outline: as §1
[19] = tested on: Staphylococcus aureus; assay: In vitro antibacterial activity was determined against Staphylococcus aureus 1059B ( inducible, high level beta-lactamase producer); type: functional; outline: as §2
[20] = tested on: Staphylococcus aureus; assay: In vitro antibacterial activity was determined against Staphylococcus aureus ATCC 29213 ( inducible, low level beta-lactamase producer); type: functional; outline: as §2
[21] = tested on: Pseudomonas aeruginosa; assay: In vitro antibacterial activity was determined against Pseudomonas aeruginosa ATCC 27853; type: functional; outline: as §2
[22] = tested on: Pseudomonas aeruginosa; assay: In vitro antibacterial activity was determined against Pseudomonas aeruginosa 18S/H ( Class Id beta-lactamase overproducer); type: functional; outline: as §2
[23] = Evaluated for its stability in Mueller-Hinton broth at 37 degrees Celsius as determined by HPLC analysis; conditions: pH 6.5
[24] = tested on: Escherichia coli; assay: Evaluated for the minimum inhibitory concentration against Escherichia coli UB 1005; type: functional; outline: as §1
[25] = tested on: Pseudomonas aeruginosa; assay: Minimum inhibitory concentration against Pseudomonas aeruginosa ATCC 27853; type: functional; outline: as §2
[26] = tested on: Proteus vulgaris; assay: Minimum inhibitory concentration against Proteus vulgaris 1028 BC (Class Ic beta-lactamase overproducer); type: functional; outline: as §2
[27] = tested on: Pseudomonas aeruginosa; assay: Evaluated for the minimum inhibitory concentration against Pseudomonas aeruginosa 18S/H (Class Id beta-lactamase overproducer); type: functional; outline: as §1
[28] = tested on: Streptococcus pneumoniae; assay: Minimum inhibitory concentration against Streptococcus pneumoniae 6301; type: functional; outline: as §2
[29] = tested on: Streptococcus pyogenes; assay: Minimum inhibitory concentration against Streptococcus pyogenes 4; type: functional; outline: as §2
[30] = tested on: Staphylococcus aureus; assay: Minimum inhibitory concentration against Staphylococcus aureus 95 (Methicillin-resistant, high-level beta-lactamase producer); type: functional; outline: as §3
[31] = tested on: Proteus mirabilis; assay: Evaluated for the minimum inhibitory concentration against Proteus mirabilis 90
[32] = tested on: Pseudomonas aeruginosa; assay: Evaluated for the minimum inhibitory concentration against Pseudomonas aeruginosa 18S/H ( Class Id beta-lactamase overproducer); type: functional; outline: as §1
[33] = tested on: Proteus vulgaris; assay: Evaluated for the minimum inhibitory concentration against Proteus vulgaris 1028 BC ( Class Ic beta-lactamase overproducer); type: functional; outline: as §1
[34] = tested on: Enterobacter cloacae; assay: Evaluated for the minimum inhibitory concentration against Enterobacter cloacae P99 ( Class Ia beta-lactamase overproducer); type: functional; outline: as §1
[35] = tested on: Proteus vulgaris; assay: Evaluated for the minimum inhibitory concentration against Proteus vulgaris 1028 BC ( Class Ic beta-lactamase overproducer; type: functional; outline: as §1
[36] = tested on: Staphylococcus aureus; assay: Evaluated for the minimum inhibitory concentration against Staphylococcus aureus ATCC 29213 ( inducible, low level beta-lactamase producer); type: functional; outline: as §3
[37] = tested on: Staphylococcus aureus; assay: Evaluated for the minimum inhibitory concentration against Staphylococcus aureus 1059B ( inducible, high level beta-lactamase producer); type: functional; outline: as §3
[38] = tested on: Escherichia coli; assay: In vivo effective dose against mice infected with Escherichia coli 257; type: functional
Outline: (§5)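 Mouse protection test against systemic infection, run by literature procedures; the compound was given subcutaneously, and the effective dose (ED50, mg/kg) was determined.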

[39] = tested on: Escherichia coli; assay: In vitro antibacterial activity was determined against Escherichia coli DC-O; type: functional; outline: as §1
[40] = tested on: Micrococcus luteus; assay: In vitro antibacterial activity was determined against Micrococcus luteus PCI; type: functional; outline: as §1
[41] = tested on: Streptococcus pyogenes; assay: In vivo effective dose against mice infected with streptococcus pyogenes 4; type: functional; outline: as §5
[42] = tested on: Streptococcus pneumoniae; assay: as §4; type: functional; outline: as §2; remark: listed apart in the source

Row | SMILES | MIC [1] | MIC [2] | MIC [3] | MIC [4] | MIC [6] | MIC [8] | MIC [9] | MIC [10] | MIC [11] | MIC [12] | MIC [13] | MIC [18] | MIC [19] | MIC [21] | MIC [24] | MIC [25] | MIC [28] | MIC [29] | MIC [30] | MIC [32] | other results
1 | CCn1cc(C(=O)O)c(=O)c2cc(F)c(N3CCSCC3)cc21 | 16 mg/L (≈ 47.6 µM) | 0.125 mg/L (≈ 0.372 µM) | 0.5 mg/L (≈ 1.49 µM) | 16 mg/L (≈ 47.6 µM) | 0.25 mg/L (≈ 0.743 µM) | 0.063 mg/L (≈ 0.187 µM) | 16 mg/L (≈ 47.6 µM) | 8 mg/L (≈ 23.8 µM) | 1 mg/L (≈ 2.97 µM) | 1 mg/L (≈ 2.97 µM) | 0.063 mg/L (≈ 0.187 µM) |  |  |  |  |  |  |  |  |  | MIC [5]: 0.5 mg/L (≈ 1.49 µM); MIC [7]: 0.125 mg/L (≈ 0.372 µM)
2 | CCn1cc(C(=O)OCC2=C(C(=O)O)N3C(=O)[C@@H](NC(=O)COc4ccccc4)C3SC2)c(=O)c2cc3c(cc21)OCO3 (stereo partly drawn) | 2 mg/L (≈ 3.29 µM) | 0.5 mg/L (≈ 0.823 µM) | 1 mg/L (≈ 1.65 µM) | 4 mg/L (≈ 6.58 µM) | 1 mg/L (≈ 1.65 µM) |  |  |  |  | 64 mg/L (≈ 105 µM) | 4 mg/L (≈ 6.58 µM) | 0.25 mg/L (≈ 0.411 µM) | 0.5 mg/L (≈ 0.823 µM) | > 256 mg/L |  |  |  |  |  |  | half-life [14]: 0.217 h; half-life [15]: 6 h; MIC [16]: 32 mg/L (≈ 52.7 µM); LD50 [17]: > 500 mg/kg; MIC [20]: 0.25 mg/L (≈ 0.411 µM); MIC [22]: 16 mg/L (≈ 26.3 µM); half-life [23]: 11.2 h
3 | CN1CCN(c2c(F)cc3c(=O)c(C(=O)OCC4=C(C(=O)O)N5C(=O)[C@@H](NC=O)C5SC4)cn(CCF)c3c2F)CC1 (stereo partly drawn) |  |  |  |  |  |  |  |  |  |  |  |  |  |  | 32 mg/L (≈ 52.5 µM) | > 128 mg/L | 0.25 mg/L (≈ 0.41 µM) | 0.25 mg/L (≈ 0.41 µM) | 32 mg/L (≈ 52.5 µM) |  | MIC [26]: 0.5 mg/L (≈ 0.82 µM); MIC [27]: 64 mg/L (≈ 105 µM); MIC [31]: 32 mg/L (≈ 52.5 µM)
4 | CCn1cc(C(=O)OCC2=C(C(=O)O)N3C(=O)[C@@H](NC(=O)/C(=N/OC)c4csc(N)n4)C3SC2)c(=O)c2cc(F)c(N3CCCC3)cc21 (stereo partly drawn) |  |  |  |  |  |  |  |  |  |  |  |  |  |  | 0.5 mg/L (≈ 0.715 µM) | > 128 mg/L | < 0.008 mg/L | 1 mg/L (≈ 1.43 µM) | 0.5 mg/L (≈ 0.715 µM) | 32 mg/L (≈ 45.7 µM) | MIC [33]: 4 mg/L (≈ 5.72 µM)
5 | CCn1cc(C(=O)O)c(=O)c2cc(F)c(N3CCN(C=O)CC3)cc21 [4-N-FORMYL-1-PIPERAZINYL-NORFLOXACIN] |  |  |  |  |  |  |  |  |  |  |  |  |  |  |  | 16 mg/L (≈ 46.1 µM) | 8 mg/L (≈ 23 µM) | 8 mg/L (≈ 23 µM) | 1 mg/L (≈ 2.88 µM) | 2 mg/L (≈ 5.76 µM) | MIC [34]: 0.5 mg/L (≈ 1.44 µM); MIC [35]: 0.5 mg/L (≈ 1.44 µM); MIC [36]: 1 mg/L (≈ 2.88 µM); MIC [37]: 1 mg/L (≈ 2.88 µM)
6 | CN1CCN(c2c(F)cc3c(=O)c(C(=O)O)cn(CCF)c3c2F)CC1 [FLEROXACIN] | 1 mg/L (≈ 2.71 µM) | 0.125 mg/L (≈ 0.338 µM) | 0.125 mg/L (≈ 0.338 µM) | 0.5 mg/L (≈ 1.35 µM) | 0.25 mg/L (≈ 0.677 µM) | 0.5 mg/L (≈ 1.35 µM) | 4 mg/L (≈ 10.8 µM) | 1 mg/L (≈ 2.71 µM) | 2 mg/L (≈ 5.42 µM) | 4 mg/L (≈ 10.8 µM) | 0.5 mg/L (≈ 1.35 µM) | 0.25 mg/L (≈ 0.677 µM) | 0.5 mg/L (≈ 1.35 µM) | 4 mg/L (≈ 10.8 µM) |  |  |  |  |  |  | ED50 [38]: 0.4 mg/kg; MIC [39]: 1.19 µM (≈ 0.44 µg/mL); MIC [40]: 38.2 µM (≈ 14.1 µg/mL); ED50 [41]: 183 mg/kg; MIC [42]: 9.53 µM (≈ 3.52 µg/mL)
